CHRM4 agonist = human M4 muscarinic receptor agonists, primary screen, CHO-K1 cells, Fluo-8 calcium fluorescence; Muscarinic acetylcholine receptor M4 (Homo sapiens), P08173; CHO-K1 hM4/Gqi5; vehicle 0%, full acetylcholine response 100%; activation, % at 3 µM; 360,000 compounds, 0.14% hits; AID 624127, 2012;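 active = activation above the run mean over all test wells plus 3 SD, cut at about 32% in these data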;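 also: peak over basal fluorescence ratio per well then scaled between controls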
Target sequence (P08173 whole entry, looked up): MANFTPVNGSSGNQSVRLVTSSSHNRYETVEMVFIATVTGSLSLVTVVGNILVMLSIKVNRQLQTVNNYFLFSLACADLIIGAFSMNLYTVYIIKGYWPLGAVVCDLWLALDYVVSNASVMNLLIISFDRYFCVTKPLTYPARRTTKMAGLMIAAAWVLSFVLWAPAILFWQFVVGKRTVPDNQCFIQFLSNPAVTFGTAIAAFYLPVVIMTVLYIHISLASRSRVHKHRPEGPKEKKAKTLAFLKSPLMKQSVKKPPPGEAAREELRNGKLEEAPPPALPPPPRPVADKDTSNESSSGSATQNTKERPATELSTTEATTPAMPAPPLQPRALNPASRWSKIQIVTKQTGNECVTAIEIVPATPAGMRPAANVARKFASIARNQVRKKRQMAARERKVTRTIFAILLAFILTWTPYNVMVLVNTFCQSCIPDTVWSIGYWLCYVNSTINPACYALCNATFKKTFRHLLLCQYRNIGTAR
CHRM5 agonist = human M5 muscarinic receptor agonists, primary screen, CHO-K1 cells, Fluo-8 calcium fluorescence. Muscarinic acetylcholine receptor M5 (Homo sapiens), P08912. CHO-K1 hM5 cells; 0% DMSO wells, 100% maximal acetylcholine response. activation, % at 3 µM. 360,000 compounds, 0.19% hits. AID 624037, 2012;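 active = activation above the run's mean over test compounds plus 3 SD, cut at about 23% in these data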;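 also: signal is peak over basal fluorescence ratio across the kinetic read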
M5 PAM = human M5 muscarinic receptor positive allosteric modulators, primary screen, CHO-K1 cells, Fluo-8 calcium fluorescence. activation, % at 3 µM. Muscarinic acetylcholine receptor M5 (Homo sapiens), P08912. 360,000 compounds, 0.3% hits. CHO-K1 hM5, ACh EC20 PAM; 0% = ACh EC20, 100% = ACh EC100;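 active = activation above the run cutoff, the mean activation of all test compounds plus 3 SD, cut at about 18% in these data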
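Assay system – human M5 receptor in CHO-K1 cells · Read-out – % activation, ACh-normalized · Technique – Fluo-8 calcium fluorescence · Dosing – single-point, 3 µM nominal · Incubation – Fluo-8 loading 80 min at 37 °C plus 30 min room temperature · Repeats – singlicate, one well per test compound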
M4 PAM = human M4 muscarinic receptor positive allosteric modulators, primary screen, CHO-K1 cells, Fluo-8 calcium fluorescence; Muscarinic acetylcholine receptor M4 (Homo sapiens), P08173; CHO-K1 hM4/Gqi5, ACh EC20; 0% = ACh EC20, 100% = maximal ACh; activation, % at 3 µM; 360,000 compounds, 0.4% hits;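 active = activation above its plate's cutoff, the mean activation of sample wells plus 3 SD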
M4 antag = human M4 muscarinic receptor antagonists, primary screen, CHO cells, Fluo-8 calcium fluorescence. inhibition, % at 3 µM. CHO-hM4 cells, ACh EC80. 360,000 compounds, 0.73% hits;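 active = inhibition above its plate's cutoff, the mean inhibition of sample wells plus 3 SD, cut at about 27% in these data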
CHRM5 antagonist = human M5 muscarinic receptor antagonists, primary screen, CHO cells, Fluo-8 calcium fluorescence. Muscarinic acetylcholine receptor M5 (Homo sapiens), P08912. CHO-hM5 cells, ACh EC80. inhibition, % at 3 µM. 360,000 compounds, 0.59% hits. AID 624040, 2012;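 active = inhibition above a per-plate cutoff, the mean of that plate's test compounds plus 3 SD, cut at about 27% in these data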
A number is an active result; . = inactive. Most compounds without a hit are left out; they make up all but 1.8% or so of the library.

SMILES	CHRM4 agonist	CHRM5 agonist	M5 PAM	M4 PAM	M4 antag	CHRM5 antagonist
O=C(c1cc(Cl)cc(Cl)c1)N1CCC2CC1c1cc(N3CCCCC3)ccc12 (centres undefined)	.	.	.	.	27	.
O=C(Nc1cccc(C(=O)O)c1)/C(=C\c1ccc2c(c1)OCO2)NC(=O)c1ccccc1Br	.	.	.	.	.	.
CCN(CC)c1ccc(/C=C2\SC(=O)N(C(C)C)C2=O)o1	.	.	.	.	41	.
CN1CCCC(CC2Oc3ccccc3Sc3ccccc32)C1 (centres undefined)	.	.	.	.	73.3	53.7
c1ccc2c(c1)OCC(CNc1ncnc3sccc13)O2 (centres undefined)	.	.	.	.	.	35.3
Cc1cc(C)cc(C(=O)NC(CC(N)=O)c2ccc(N3CCCCCC3)c([N+](=O)[O-])c2)c1 (centres undefined)	.	.	.	.	.	.
COc1ccc(/C(O)=C2/C(=O)C(=O)N(CCCN3CCOCC3)C2c2ccc(OC)cc2)cc1 (centres undefined)	.	.	.	.	.	32
C=CCn1c(C)cc(C(=O)CSc2nc3ccccc3[nH]2)c1C	.	.	.	.	29	.
CCC1CN2CCc3cc(OC)c(OC)cc3C2CC1CC1c2cc(OC)c(OC)cc2CCN1C(=O)C(Cc1c[nH]c2ccccc12)NC(=O)OC(C)(C)C (centres undefined)	.	.	.	.	.	26.9
Cn1c(=O)cc(SCC(=O)NCCC2=CCCCC2)c2ccc(Cl)cc21	.	.	.	.	.	.
COc1ccccc1NS(=O)(=O)c1cccc(-n2c(O)c(C=Nc3ccccc3C(=O)O)c3ccccc3c2=O)c1	.	.	.	36.4	.	.
O=C(NCc1ccon1)C1CCC(=O)N(CCc2ccc(Cl)cc2)C1 (centres undefined)	.	.	21	16	.	.
COc1ccccc1N1CCNC(C)C1=O (centres undefined)	.	.	.	14.4	.	.
C=CCN(CC=C)C(=O)CN1C(=O)NC(c2ccccc2)(c2ccccc2)C1=O	.	.	.	18	.	.
O=C(NCc1ccccc1)C(c1c(F)cccc1Cl)N(C(=O)c1csnn1)C1CC1 (centres undefined)	.	.	.	.	.	.
COc1ccc(CCC(=O)N2CCCC(Nc3ccccc3)C2)cc1OC (centres undefined)	.	.	.	.	.	.
N#C/C(=C\c1ccco1)C(=O)NCc1ccccc1	.	.	.	.	.	.
O=C(O)C1OC(C(=O)O)C(C(=O)O)C1C(=O)O (centres undefined)	.	.	.	.	.	.
Cc1ccc([C@H]2N[C@]3(CCCN(Cc4ccc(F)cc4)C3=O)[C@H]3C(=O)N(Cc4ccccc4)C(=O)[C@@H]23)cc1	.	.	.	.	.	.
CCOC(=O)C1CCN(Cc2ccc(OCc3ccccc3)cc2)CC1	.	.	.	.	38.8	.
CCOc1ccc(CCNC(=O)c2ccc3ccccc3n2)cc1OCC	.	.	.	.	.	.
Oc1ccc(Cl)cc1C1=NNC(c2cc(Br)cc3c2OCOC3)C1 (centres undefined)	.	.	21	.	.	.
Cc1ccc(NC(=O)c2cnc(N3CCN(c4ccccn4)CC3)c3ccccc23)c(Br)c1	.	.	.	.	30	.
CCOc1ccc(N(C)S(=O)(=O)c2cc(-c3cc(C)no3)ccc2CC)cc1	.	.	.	.	.	.
CCCCN(C)C(=O)c1cccc(OC2CCN(CC(C)(C)C)CC2)c1	.	.	.	.	.	.
SMILES	CHRM4 agonist	CHRM5 agonist	M5 PAM	M4 PAM	M4 antag	CHRM5 antagonist
OC(c1cccc(OCc2ccccc2)c1)c1nnc(-c2ccccc2)o1 (centres undefined)	.	.	.	.	.	28.1
CC1(C(=O)Nc2cccc3cccnc23)CCN1C(=O)Cc1ccc(Cl)cc1Cl (centres undefined)	.	.	.	.	.	.
Nc1c(C(=O)N2CCCCC2)sc2nc3c(cc12)CCCC3	.	.	.	.	.	.
COc1ccc(N2C(=O)c3cccc4cccc(c34)C2=O)cc1	.	.	.	.	.	.
N#C/C(=N/Nc1ccccc1[N+](=O)[O-])C(N)=S	.	.	.	.	.	29.4
Cc1cc(C)c(OCC(=O)Nc2cccc(NC(=O)c3ccco3)c2)c(Br)c1	.	.	.	.	.	.
CCOc1ccc(NC(=O)Cn2sc3nc(C)cc(C)c3c2=O)cc1	.	.	.	.	54.5	.
O=c1[nH]c2ccccc2c2ccc(Cl)cc12	.	.	.	.	.	.
CC1(C)Cc2c(ccc3ccccc23)C(c2cc3ccccc3oc2=O)=N1	.	26.7	.	.	.	.
COc1ccccc1C(CC(=O)c1ccccc1)CC(=O)c1ccccc1	.	.	.	.	.	.
CC(OC(=O)Cn1cnc2c1c(=O)n(C)c(=O)n2C)C(=O)NC(C)c1ccc(Cl)cc1Cl (centres undefined)	.	.	.	.	.	.
N#CCN1C(=O)NC2(CCCc3sccc32)C1=O (centres undefined)	.	.	.	.	.	.
COc1ccc(-c2cc(CNC(=O)CCl)on2)cc1	.	.	19	.	.	.
CCOc1ccc(NC(=O)CNc2cccc(S(=O)(=O)N3CCCCCC3)c2)cc1OCC	.	.	.	.	.	.
Cc1ccccc1Cc1c(C)nc2nc(SCC(=O)NCCCN3CCCCC3)nn2c1C	.	.	.	.	.	.
CC(C)(C)c1ccc(-n2nc(C#N)c(Cl)cc2=O)cc1	.	.	.	.	54.5	33.0
O=[N+]([O-])c1cc(S(=O)(=O)NCCN2CCOCC2)ccc1Sc1nnnn1-c1ccccc1	.	.	.	.	49	.
CCOC(=O)CC(=O)CSc1nnc2sc3ccccc3n12	.	.	34.7	.	.	.
CCOc1ccc(/C=C/C(=O)Nc2ccccc2C(F)(F)F)cc1	.	.	.	.	.	.
CC(C)(C)OC(=O)N[C@H](C(=O)OC(C)(C)C)c1ccc2ccccc2c1	.	.	.	.	.	.
CCc1c(O)nc(SCC(=O)Nc2ccc(Cl)cc2)n(-c2ccccc2)c1=O	.	.	.	17	.	.
NCCCC[C@H]1CN=C(N)N1CCC12CC3CC(CC(C3)C1)C2	.	.	.	.	53.5	.
COC(=O)c1ccc(CN2CCC(Oc3cccc(C(=O)N4CCCC4)c3)CC2)cc1	.	.	.	.	94.9	80.4
